Screens: PubChem, Johns Hopkins Ion Channel Center
Hits are enriched below; roughly 3.5% of the tested compounds scored in any of these assays.
MrgX1 agonist = activates human MrgX1 receptor signaling; MrgX1-HEK293 cells, Fluo-4 calcium fluorescence, agonist mode; active compounds read high; AID 588627; 0.44% of 310,000 active; Q96LB2; B-score at 10 µM;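 active = calcium response B-score plate-corrected fluorescence ratio at least 3 library SD, with starting fluorescence B-score inside 5 SD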
Target sequence (Q96LB2 whole entry, looked up): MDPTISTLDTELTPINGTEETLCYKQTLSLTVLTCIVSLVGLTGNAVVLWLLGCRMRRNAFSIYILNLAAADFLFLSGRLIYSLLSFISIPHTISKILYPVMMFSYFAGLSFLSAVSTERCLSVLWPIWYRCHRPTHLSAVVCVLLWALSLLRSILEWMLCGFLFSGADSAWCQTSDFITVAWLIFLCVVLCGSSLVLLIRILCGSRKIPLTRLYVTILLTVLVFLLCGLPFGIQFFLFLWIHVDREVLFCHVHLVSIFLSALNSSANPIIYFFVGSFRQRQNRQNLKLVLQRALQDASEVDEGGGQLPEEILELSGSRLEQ
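System – MrgX1-expressing HEK293 cells · Incubation – cells plated overnight, dye loaded 0.5 h 37 °C, 0.5 h room temperature · Technique – kinetic Fluo-4 NW fluorescence of intracellular calcium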
RGS4 pot = potentiators or activators of RGS4; HEK293 M3R/inducible RGS4, carbachol calcium flux Fluo4; active compounds read low; 0.92% of 310,000 active; B-score at 10 µM;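 active = B-score of the integrated calcium signal more than 4 SD below the library mean, with starting fluorescence not abnormally high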;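 also: negative B-score means reduced calcium response which marks RGS4 activation or potentiation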
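Also added: carbachol at ECmax as muscarinic agonist stimulus; Assay system: HEK293 cells with stable M3R and inducible RGS4; Timing: overnight RGS4 induction, 30 min dye load 37 °C, 20 min compound RT; Measured by: Fluo4-AM (2 µM) calcium-flux fluorescence, kinetic read.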
MrgX1 antag = human MrgX1 receptor antagonism, primary screen; Q96LB2; MRGX1-HEK293 calcium flux, Fluo-4, BAM8-22 antagonism; active compounds read low; B-score at 10 µM; 1.3% of 310,000 active;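 active = calcium-response B-score plate-corrected more than 3 library SD below zero, starting fluorescence within 5 deviations, no agonist response on first addition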;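 also: peak minus trough fluorescence over baseline after final BAM8-22 challenge near maximal dose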
MrgX1 PAM = allosterically activates human MrgX1 receptor signaling; B-score at 10 µM; AID 588675; 0.63% of 310,000 active; MrgX1-HEK293, Fluo-4 calcium flux, FDSS; active compounds read high;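 active = plate-corrected calcium response at least 3 library SD above typical, normal starting fluorescence, not activating the receptor alone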;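 also: compound read alongside a low EC10 to EC30 dose of BAM8-22 agonist; peak minus trough fluorescence over baseline measured at the second addition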
RGS4 block = inhibitors of human RGS4; P49798; HEK293 M3R/RGS4 inducible, Fluo-4 calcium flux; active compounds read high; triggered by carbachol at its EC20; B-score at 10 µM; 0.45% of 310,000 active; AID 463165;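 active = B-score, a plate-corrected calcium signal, over three deviations above library mean, with baseline fluorescence within five deviations of library mean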;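 also: RGS4 expression induced by doxycycline in cells with stable M3 receptor; B-score is computed from the integrated fluorescence ratio over baseline after carbachol; higher B-score means a larger calcium signal and so more RGS4 inhibition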
Target sequence (P49798 whole entry, looked up): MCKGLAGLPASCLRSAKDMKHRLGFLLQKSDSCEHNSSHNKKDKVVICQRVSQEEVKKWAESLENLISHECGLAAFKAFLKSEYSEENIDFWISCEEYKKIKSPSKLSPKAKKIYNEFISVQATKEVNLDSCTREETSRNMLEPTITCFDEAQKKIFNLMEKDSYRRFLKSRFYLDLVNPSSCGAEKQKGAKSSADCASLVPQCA
MrgX1 ant reconf = human MrgX1 receptor antagonism, re-confirmation screen. shares compounds with MrgX1 antag. 19% of 2,300 active. remaining BAM8-22 calcium response % of control (active compounds read low), % at 10 µM. AID 602420. MrgX1-HEK293, BAM8-22 calcium flux, Fluo-4; active compounds read low;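 active = remaining agonist calcium response no higher than 100% minus 3 SD of agonist-only control wells, with starting fluorescence near control levels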;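 also: agonist BAM8-22 given at a near maximal EC90 to ECmax level; peak minus minimum fluorescence divided by baseline after agonist addition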
HEK293 Ca flux = activity in parental HEK293 cells lacking MrgX1; shares compounds with MrgX1 antag; Fluo-4 calcium fluorescence, FDSS; fluorescence ratio F(max-min)/F0 at 10 µM; 2% of 4,000 active;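 active = duplicate-averaged calcium fluorescence ratio at least three times the standard deviation of buffer wells, a nonspecific response in parental cells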
HEK293 Ca counter = counter-screen for MrgX1 allosteric activators: effect in parental HEK293 cells; 0.4% of 4,000 active; shares compounds with MrgX1 antag; fluorescence ratio F(max-min)/F0 at 10 µM; parental HEK293 calcium flux, Fluo-4 fluorescence ratio; active compounds read high;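 active = calcium fluorescence ratio, averaged over duplicates, at least 3 SD of the buffer-well ratio, meaning a nonspecific response in receptor-free cells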;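 also: untransfected parental HEK293 lacking MrgX1 used as counterscreen for MrgX1 allosteric activators; fluorescence change taken during the second addition on a kinetic imager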
HEK293 Ca cntr2 = MrgX1 activator counter-screen hit in parental HEK293 cells | 8.7% of 4,000 active | shares compounds with MrgX1 antag | Fluo-4 calcium fluorescence (FDSS); active compounds read high | fluorescence ratio F(max-min)/F0 at 10 µM | AID 624115;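 active = calcium fluorescence ratio at least three times the spread of buffer wells, meaning a non-specific response in parental cells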
Starred values were filed as active, the others as inactive; i = inactive; nt = no result shown.

SMILES	MrgX1 agonist	RGS4 pot	MrgX1 antag	MrgX1 PAM	RGS4 block	MrgX1 ant reconf	HEK293 Ca flux	HEK293 Ca counter	HEK293 Ca cntr2
CCOC(=O)c1sc(NC(=O)CSc2nc(C)cc(C)c2C#N)c(C#N)c1C	i	i	-7.3*	i	i	i	i	i	i
CCC(=O)Nc1ccc(C(=O)Cn2ncc(Cl)c(Cl)c2=O)cc1	i	i	i	i	i	nt	nt	nt	nt
COc1ccccc1NS(=O)(=O)c1cc(NC(=O)C(C)(C)C)ccc1N1CCOCC1	i	i	-4.6*	i	i	82%*	i	i	i
CC(C)c1ccc(C(=O)NCCCN2CCOCC2)cc1	i	i	i	i	i	nt	nt	nt	nt
O=C(CN(C(=O)c1csnn1)c1ccc(Cl)cc1)NCCc1ccccc1	i	i	i	i	i	nt	nt	nt	nt
CCOC(=O)C1CCCN(S(=O)(=O)c2nc3nc(C)cc(C)n3n2)C1 (stereo not drawn)	i	i	-5.8*	i	i	i	i	i	i
COc1ccc(CC(=O)O/N=C(\N)Cc2ccc(OC)cc2)cc1	i	i	i	i	i	nt	nt	nt	nt
CC1CCCCN1C(=O)CSc1nnc(-c2ccco2)n1CC1CCCO1 (stereo not drawn)	i	i	-7*	i	i	i	i	i	i
CCOc1cc(C(=O)NC(=S)Nn2cnnc2)cc(OCC)c1OCC	i	i	-4.5*	i	i	i	i	i	i
O=C(CSc1nnc(-c2ccccc2Cl)o1)N1CCCCC1	i	i	-4.9*	i	i	i	i	i	i
O=C(CCS(=O)(=O)c1ccccc1)Nc1cccc(-c2nc3ccccc3s2)c1	i	i	-6.2*	i	i	84%*	i	i	i
CC(=O)Nc1ccc(S(=O)(=O)N2CCC(c3nc4ccc(C)cc4[nH]3)CC2)cc1	i	i	i	i	i	nt	nt	nt	nt
COc1ccccc1NC(=O)c1ccc(-n2cncn2)nc1	i	i	-5.2*	i	i	78%*	i	i	i
CC(=O)c1cccc(S(=O)(=O)NC2CC2)c1	i	i	-6.8*	i	i	i	i	i	i
COC(=O)c1ccc(S(=O)(=O)N2Cc3ccccc3C2)cc1	i	i	i	i	i	nt	nt	nt	nt
CCn1nc(NS(=O)(=O)c2ccc(C)cc2)c2cc3ccccc3nc21	i	i	i	i	i	nt	nt	nt	nt
CCCCCCCCCCOC(=O)Cn1c(COc2ccccc2C)[n+](C)c2ccccc21	i	-7.4*	-12*	i	i	i	i	i	i
CC(C)(C)c1ccc(S(=O)(=O)N2CCC(c3nc4ccc(Cl)cc4[nH]3)CC2)cc1	i	i	-6*	i	i	i	i	i	i
O=C(NCCCCc1ccccc1)c1ccccc1Cl	i	i	i	i	i	nt	nt	nt	nt
CCOC(=O)N1CCN(C(=O)CCCn2c(=S)[nH]c3ccccc3c2=O)CC1	i	i	i	i	i	nt	nt	nt	nt
COC(=O)c1cn(CCOc2ccccc2)c2ccccc12	i	i	i	i	i	nt	nt	nt	nt
Cc1nc(N)c(C#N)c(-c2ccc3c(c2)OCO3)c1C	i	i	i	i	i	nt	nt	nt	nt
COCCn1c(C)cc(C(=O)COC(=O)c2ccc([N+](=O)[O-])o2)c1C	i	i	i	i	i	nt	nt	nt	nt
CC1(C)Cc2nc(N3CCOCC3)c(C#N)cc2CO1	i	i	-6.1*	i	i	i	i	i	i
O=C(NC1CC1)c1cc2c(s1)-c1ccccc1OC2	i	i	-5.2*	i	i	i	i	i	i
SMILES	MrgX1 agonist	RGS4 pot	MrgX1 antag	MrgX1 PAM	RGS4 block	MrgX1 ant reconf	HEK293 Ca flux	HEK293 Ca counter	HEK293 Ca cntr2
Cc1c(C(=O)NCC2CCCO2)oc2ccc(S(=O)(=O)N3CCCCC3)cc12 (stereo not drawn)	i	i	-7.2*	i	i	84%*	i	i	i
CCn1c(CSc2nc(C)cs2)nc2cc(S(=O)(=O)N(C)C)ccc21	i	i	-4.6*	i	i	i	i	i	i
CCN1CCN(S(=O)(=O)c2cccc3nsnc23)CC1	i	i	i	i	i	nt	nt	nt	nt
O=C1Nc2ccccc2/C1=C/c1ccccc1Cl	i	i	i	i	i	nt	nt	nt	nt
COCC(C)n1c(C)cc(C(=O)CSc2nc3ccccc3c(=O)[nH]2)c1C (stereo not drawn)	i	i	-7.7*	i	i	i	i	i	i
COC(=O)c1cc(-c2ccc(C)o2)nc2ccccc12	i	i	i	i	i	nt	nt	nt	nt
CCOc1ccc(C2C(C#N)=C(N)Oc3cc(C)n(CCN(C)C)c(=O)c32)cc1OCC (stereo not drawn)	i	i	-4.5*	i	i	i	i	i	i
N#Cc1c(C(F)(F)F)cc(-c2ccco2)nc1SCc1ccccn1	i	i	-4.7*	i	i	i	i	i	i
Nc1nc2n(n1)C(c1ccco1)CC(c1ccc(Cl)cc1)N2 (stereo not drawn)	i	i	-6.3*	i	i	i	i	i	i
c1ccc(-c2nc(-c3ccncc3)no2)cc1	i	i	-7.6*	i	i	i	i	i	i
CC(Oc1ccccc1)C(=O)Nc1ccc(C(N)=O)cc1 (stereo not drawn)	i	i	i	i	i	nt	nt	nt	nt
CCN1CCN(S(=O)(=O)c2ccc(C(=O)Nc3sc4c(c3C(N)=O)CCN(CC)C4)cc2)CC1	i	i	-9.4*	i	i	i	i	i	i
